From publication PMC3961596 (Advances in Therapy, 2014)
One block for each compound: values may come before it.

Experiments:
[1] = system: urinary glucose excretion; details: healthy subjects; cited from earlier work
[2] = system: urinary glucose excretion; assay: MAD study: urinary glucose excretion; type: in vivo, human; details: for mean daily UGE (range): administration days 1–7
Outline: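 Subjects took 5 or 10 mg/day or placebo orally for 7 days before breakfast. Urine was pooled over 24 h predose, over 2-h intervals to 16 h and 16–24 h on Days 1 and 7, and every 24 h on other days through Day 14. Glucose was measured on an automated analyzer; daily and 24-h cumulative UGE (g) were derived. Groups were compared with placebo by ANCOVA, with baseline glucose as covariate.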

[3] = system: plasma glucose; assay: Plasma glucose concentrations in the SAD and MAD studies; type: in vivo, human; details: healthy subjects, vs placebo
[4] = system: SGLT1; details: cited from earlier work
[5] = system: healthy male Japanese subjects; assay: Assessment of safety in the SAD and MAD studies; type: in vivo, human
[6] = system: SGLT2; details: read-out: 50% inhibitory concentration (IC50) for SGLT2; cited from earlier work
[7] = Single ascending dose; type: in vivo, human; details: for Cmax / Tmax / k el / Vd/F / half-life: human, plasma, po; for k el: λz
Outline: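 Healthy Japanese men received a single oral dose (1–25 mg) or placebo with 200 mL water under fasting conditions. The 5 mg group was redosed preprandially 8 days later, followed by a standardized ~630 kcal meal. Plasma and urine were collected to 48 h (96 h at 15 and 25 mg) and assayed by HPLC–MS/MS (urine LLOQ 0.5 ng/mL). Analysis was noncompartmental: AUClast by trapezoidal rule, AUCinf extrapolated. Dose proportionality used a power model; food effect used preprandial/fasting geometric mean ratios with 90% CI (mixed model).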

[8] = system: urinary glucose excretion; assay: SAD study: urinary glucose excretion; type: in vivo, human
Outline: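 After a single oral fasting dose (1–25 mg) or placebo, urine was pooled over 24 h predose and over intervals from 0–2 to 24–48 h post-dose, extended to 96 h for 15 and 25 mg. Aliquots were kept at 4 °C, and glucose was measured on an automated analyzer. UGE (g) was computed per collection period and as 24-h cumulative.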

[9] = animal study; cited from earlier work
[10] = 7-day multiple ascending dose; type: in vivo, human; details: for mean daily urinary luseogliflozin excretion rate (% of daily dose): Days 1–7, range; for mean urinary luseogliflozin excretion rate: Days 1–11 (96 h after the last administration); for AUC / AUC(0-inf): po
Outline: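 In healthy Japanese men, 5 or 10 mg/day or placebo was given orally for 7 days with 200 mL water just before breakfast, with a standardized ~630 kcal meal on Days 1 and 7. Heparin plasma was sampled to 12 h after the first dose, predose on Days 2–7, and to 96 h after the last dose. Plasma and urine were assayed by HPLC–MS/MS, and parameters derived noncompartmentally (AUCinf Day 1, AUC0–24 Day 7); accumulation was assessed by comparing these.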

[11] = both studies (SAD 1–25 mg, MAD 5 or 10 mg/day 7 days)
[12] = SAD, 5 mg, N = 8, estimated value (90% CI)

SMILES: Cc1ccc([C@@H]2O[C@H](CO)[C@@H](O)[C@H](O)[C@H]2O)cc1Cc1ccc(-c2ccc(F)cc2)s1 [canagliflozin]
maximum amount of daily UGE after multiple dose [1]: 50 to 55 g/day | maximum amount of daily UGE after single dose [1]: approximately 70 g/day

SMILES: CCOc1ccc(Cc2cc([C@@H]3O[C@H](CO)[C@@H](O)[C@H](O)[C@H]3O)ccc2Cl)cc1 [dapagliflozin]
maximum amount of daily UGE after multiple dose [1]: 50 to 55 g/day | maximum amount of daily UGE after single dose [1]: approximately 70 g/day

SMILES: OC[C@H]1O[C@@H](c2ccc(Cl)c(Cc3ccc(O[C@H]4CCOC4)cc3)c2)[C@H](O)[C@@H](O)[C@@H]1O [empagliflozin]
maximum amount of daily UGE after multiple dose [1]: 50 to 55 g/day | maximum amount of daily UGE after single dose [1]: approximately 70 g/day

SMILES: OC[C@H]1O[C@@H](c2ccc(F)c(Cc3cc4ccccc4s3)c2)[C@H](O)[C@@H](O)[C@@H]1O [ipragliflozin]
maximum amount of daily UGE after multiple dose [1]: 50 to 55 g/day | maximum amount of daily UGE after single dose [1]: approximately 70 g/day

AUCinf ratio preprandial/fasting [7, 12]: 105 (101–110) % | AUClast ratio preprandial/fasting [7, 12]: 105 (101–109) % | C max ratio preprandial/fasting [7, 12]: 107 (89.9–127) % | mean plasma concentration as % of C max ([7]; SAD, by 48 h after administration): 2–3% | dose proportionality ([7]; SAD, dose range 1–25 mg): dose proportionality was observed | mean urinary luseogliflozin excretion rate (% of each dose) ([7]; SAD, single administration, fasting, range over doses): 3.36–4.40% | CL/F ([7]; SAD, single oral 1 mg, fasting, N = 3, mean ± SD): 3.02 ± 0.489 L/h | CL/F ([7]; SAD, single oral 3 mg, fasting, N = 8, mean ± SD): 3.16 ± 0.744 L/h | CL/F ([7]; SAD, single oral 5 mg, fasting, N = 8, mean ± SD): 2.80 ± 0.465 L/h | CL/F ([7]; SAD, single oral 5 mg, preprandial, N = 8, mean ± SD): 2.64 ± 0.362 L/h | CL/F ([7]; SAD, single oral 9 mg, fasting, N = 8, mean ± SD): 2.98 ± 0.326 L/h | CL/F ([7]; SAD, single oral 15 mg, fasting, N = 8, mean ± SD): 2.99 ± 0.483 L/h | CL/F ([7]; SAD, single oral 25 mg, fasting, N = 8, mean ± SD): 2.99 ± 0.436 L/h | Cmax ([7]; 1 mg): 38.2 ± 4.86 ng/mL | Tmax ([7]; 1 mg): 40 ± 17.3 min | k el ([7]; 1 mg, SAD, single oral 1 mg, fasting, N = 3, mean ± SD): 1.85e-05 s⁻¹ | Cmax ([7]; 3 mg): 116 ± 24.6 ng/mL | Tmax ([7]; 3 mg): 45 ± 16 min | k el ([7]; 3 mg, SAD, single oral 3 mg, fasting, N = 8, mean ± SD): 2.11e-05 s⁻¹ | Cmax ([7]; 5 mg): 187 ± 27.3 ng/mL | Tmax ([7]; 5 mg): 63.6 ± 29.8 min | Vd/F ([7]; 5 mg): 38.9 ± 4.97 L | half-life ([7]; 5 mg): 618 ± 61.2 min | k el ([7]; 5 mg, SAD, single oral 5 mg, fasting, N = 8, mean ± SD): 2.01e-05 s⁻¹ | Cmax ([7]; 9 mg): 312 ± 45.2 ng/mL | Tmax ([7]; 9 mg): 75 ± 35.9 min | k el ([7]; 9 mg, SAD, single oral 9 mg, fasting, N = 8, mean ± SD): 1.96e-05 s⁻¹ | Vd/F ([7]; 15 mg): 60.5 ± 31 L | half-life ([7]; 15 mg): 828 ± 346 min | k el ([7]; 15 mg, SAD, single oral 15 mg, fasting, N = 8, mean ± SD): 1.57e-05 s⁻¹ | Vd/F ([7]; 25 mg): 54.7 ± 13.7 L | k el ([7]; 25 mg, SAD, single oral 25 mg, fasting, N = 8, mean ± SD): 1.56e-05 s⁻¹ | Tmax ([7]; male): 40 to 135 min | half-life ([7]; male): 554 to 828 min | Vd/F ([7]; male, 1 mg): 45.3 ± 6.88 L | half-life ([7]; male, 1 mg): 624 ± 33.1 min | Vd/F ([7]; male, 3 mg): 41.4 ± 7.17 L | half-life ([7]; male, 3 mg): 554 ± 57 min | Cmax ([7]; male, 5 mg): 205 ± 53.5 ng/mL | Tmax ([7]; male, 5 mg): 45 ± 32.1 min | Vd/F ([7]; male, 5 mg): 38.7 ± 4.11 L | half-life ([7]; male, 5 mg): 583 ± 70.2 min | Vd/F ([7]; male, 9 mg): 42.4 ± 5.4 L | Cmax ([7]; male, 15 mg): 544 ± 143 ng/mL | Cmax ([7]; male, 25 mg): 721 ± 123 ng/mL | mean daily urinary luseogliflozin excretion rate (% of daily dose) ([10]; MAD, 5 mg): 3.74–4.69% | mean urinary luseogliflozin excretion rate ([10]; MAD, 5 mg): 4.58% | CL/F ([10]; MAD, 5 mg/day oral before breakfast, Day 1, N = 8, mean ± SD): 2.72 ± 0.648 L/h | CL/F ([10]; MAD, 5 mg/day oral before breakfast, Day 7, N = 8, mean ± SD): 2.61 ± 0.537 L/h | mean daily urinary luseogliflozin excretion rate (% of daily dose) ([10]; MAD, 10 mg): 3.58–4.23% | mean urinary luseogliflozin excretion rate ([10]; MAD, 10 mg): 4.12% | CL/F ([10]; MAD, 10 mg/day oral before breakfast, Day 1, N = 8, mean ± SD): 3.05 ± 0.628 L/h | CL/F ([10]; MAD, 10 mg/day oral before breakfast, Day 7, N = 8, mean ± SD): 3.00 ± 0.612 L/h | accumulation potential ([10]; MAD, 7 days, AUCinf Day 1 vs AUCτ Day 7): No accumulation potential | trough concentrations, steady state ([10]; MAD, value just before each administration): reached a steady state by Day 7 | AUC ([10]; human, plasma, 5 mg/day): 1980 ng·h/mL | AUC(0-inf) ([10]; human, plasma, 5 mg/day): 1930 ng·h/mL | AUC ([10]; human, plasma, 10 mg/day): 3470 ng·h/mL | AUC(0-inf) ([10]; human, plasma, 10 mg/day): 3430 ng·h/mL | half-life ([10]; male, human, plasma, oral, mean T 1/2 after 7-day repeat administration (range), MAD, 5 and 10 mg/day, Day 7): 548 to 642 min
SMILES: CCOc1ccc(Cc2cc([C@@H]3S[C@H](CO)[C@@H](O)[C@H](O)[C@H]3O)c(OC)cc2C)cc1 [luseogliflozin, (1S)-1,5-anhydro-1-[5-(4-ethoxybenzyl)-2-methoxy-4-methylphenyl]-1-thio-D-glucitol]
mean daily UGE on Day 7 ([2]; 5 mg): 58.0 g | mean daily UGE (range) ([2]; 5 mg): 57.2 to 65.5 g | mean daily UGE on Day 7 ([2]; 10 mg): 62.7 g | mean daily UGE (range) ([2]; 10 mg): 62.7 to 76.9 g | mean daily UGE after the last administration ([2]; both 5 and 10 mg doses): about 60 g | effect on fasting plasma glucose levels [3]: did not produce clinically significant decreases in fasting plasma glucose levels | selectivity: SGLT2 IC50 lower than IC50 for SGLT1 [4]: 1,765 fold | changes in renal function test values, blood and urine electrolytes, body weight, vital signs, electrocardiography ([5]; MAD): no clinically significant changes | severity of AEs ([5]; MAD): mild and reversible | AE diarrhoea ([5]; MAD, 10 mg): 1 subject | AE occult blood positive ([5]; MAD, 10 mg): 1 subject | subjects with AEs ([5]; MAD, 16 subjects received luseogliflozin): 2 subjects | Escherichia coli and Klebsiella oxytoca in urine ([5]; MAD, after drug administration): less than 10^3 colony forming units/mL | changes in renal function test values, blood and urine electrolytes ([5]; SAD): no clinically significant changes | severity of AEs ([5]; SAD): mild, reversible, and did not appear to be dose-related | AE occult blood positive ([5]; SAD, 3 mg): 2 subjects | AE beta 2 microglobulin urine increased ([5]; SAD, 9 mg): 1 subject | AE diarrhoea ([5]; SAD, 25 mg): 1 subject | AE urethritis ([5]; SAD, 25 mg): 1 subject | subjects with AEs ([5]; SAD, 43 subjects received luseogliflozin): 7 subjects | hypoglycemia [5, 11]: no cases of hypoglycemia | serious AEs or AEs leading to discontinuation [5, 11]: no serious AEs or AEs leading to discontinuation were observed | IC50 [6]: 2.26 nM | effect of food on pharmacokinetics ([7]; SAD, 5 mg preprandial vs fasting): food had little effect on luseogliflozin pharmacokinetics | increase in 24-h UGE between 1 and 5 mg [8]: 2.7 fold | increase in 24-h UGE from 5 to 25 mg [8]: 1.4 fold | maximum of mean UGE for 24 h [8]: approximately 70 g | mean UGE for 24 h after administration ([8]; 1 mg): 18.9 g | mean UGE from 24 to 48 h after administration ([8]; 1 mg): 2.53 g | mean UGE for 24 h after administration ([8]; 3 mg): 36.8 g | mean UGE from 24 to 48 h after administration ([8]; 3 mg): 12.5 g | mean UGE for 24 h after administration ([8]; 5 mg): 50.2 g | mean UGE from 24 to 48 h after administration ([8]; 5 mg): 21.3 g | mean UGE for 24 h after administration ([8]; 9 mg): 54.3 g | mean UGE from 24 to 48 h after administration ([8]; 9 mg): 37.5 g | mean UGE for 24 h after administration ([8]; 15 mg): 60.7 g | mean UGE from 24 to 48 h after administration ([8]; 15 mg): 48.4 g | mean UGE for 24 h after administration ([8]; 25 mg): 70.9 g | mean UGE from 24 to 48 h after administration ([8]; 25 mg): 62.7 g | concentration in the kidney vs plasma [9]: higher concentration in the kidney than in the plasma
